Measured values of several laboratories.
Each line is one published result; the experiments were not run side by side.
CDK17 with cyclin Y: Cyclin-dependent kinase 17, with cyclin Y (CDK17, Homo sapiens, UniProt Q00537)
CDK17: Cyclin-dependent kinase 17 (CDK17, Homo sapiens, UniProt Q00537)

SMILES	target	test	setting	measurement	result
COc1ccc2oc(-c3ccc4nc(N)oc4c3)c/c(=N\c3ccccc3NC(=O)CCN)c2c1	CDK17 with cyclin Y	binding	1 µM	remaining binding	100%
C[C@H]1CC[C@H](n2c3cnccc3c3cnc(Nc4ccc5c(n4)CCN(C(=O)CO)C5)nc32)CC1	CDK17	binding, competition with immobilised ligand	1 µM	remaining binding	24%
Cc1cc(O)c(-c2ccc([C@@H](C)CN(C)C)cc2)c2c1[nH]c(=O)c1sccc12	CDK17	enzyme activity, inhibitor	0.1 µM	inhibition	2.42%
CC#CC(=O)N1CCC[C@H]1c1nc(-c2ccc(C(=O)Nc3ccccn3)cc2)c2c(N)nccn12	CDK17	enzyme activity, inhibitor	1 µM	inhibition	0%
CC(C)S(=O)(=O)c1ccc2nccc(Nc3ccc4sc(C5CCCC5)nc4c3)c2c1	CDK17 with cyclin Y	enzyme activity, inhibitor	1 µM	activity vs control	111%
CO[C@@H]1[C@H](N(C)C(=O)c2ccccc2)C[C@H]2O[C@]1(C)n1c3ccccc3c3c4c(c5c6ccccc6n2c5c31)C(=O)NC4	CDK17	enzyme activity, inhibitor	1 µM	inhibition	0%
Cc1ccc(NC(=O)c2ccnc(C(F)(F)F)c2)cc1-c1cc(OCCO)nc(N2CCOCC2)c1	CDK17	binding, competition with immobilised ligand	1 µM	remaining binding	98%
CCCCC(=O)Nc1ccc(-c2ccc3ncn(CCC)c(=O)c3c2)cn1	CDK17	binding, competition with immobilised ligand	0.5 µM	remaining binding	100%
